# Source: ChEMBL document CHEMBL1132436 (J Med Chem, 1999)
# Residues, ends and D or L forms follow the SMILES beside them.
# Assays:
# B2 bradykinin receptor = target: T1, B2 bradykinin receptor (Homo sapiens, UniProt P30411); experiment: Binding affinity towards human cloned Bradykinin receptor B2 expressed in CHO cells by [3H]bradykinin displacement.; assay type: cell-based
# T1 sequence (P30411 whole entry): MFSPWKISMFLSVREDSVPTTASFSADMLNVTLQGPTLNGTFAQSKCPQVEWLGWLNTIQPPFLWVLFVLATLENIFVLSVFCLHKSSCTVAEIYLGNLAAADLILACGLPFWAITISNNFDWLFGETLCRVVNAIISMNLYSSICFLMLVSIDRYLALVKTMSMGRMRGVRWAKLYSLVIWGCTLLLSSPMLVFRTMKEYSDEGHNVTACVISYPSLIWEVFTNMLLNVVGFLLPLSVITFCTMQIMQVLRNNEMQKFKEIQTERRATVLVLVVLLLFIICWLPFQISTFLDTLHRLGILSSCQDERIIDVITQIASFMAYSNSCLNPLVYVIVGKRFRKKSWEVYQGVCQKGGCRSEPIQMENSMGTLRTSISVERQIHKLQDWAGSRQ
# Procedure, shortened: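 Membranes from stably transfected CHO cells, scraped into 20 mM TES (pH 6.8) with 1 mM 1,10-phenanthroline, 140 μg/mL bacitracin and 0.1% BSA, then pelleted at 40000g for 15 min. Filtered through PEI-soaked GF/B filters and counted by scintillation. Means of ≥3 experiments in duplicate.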
# Homo sapiens [1] = species: Homo sapiens; experiment: (§1) Ability of Compound (Agonist) to contract isolated human umbilical vein in presence of inhibitor.; assay type: functional
# Homo sapiens [2] = species: Homo sapiens; experiment: Ability of Compound (Agonist) to contract isolated human umbilical vein in absence of inhibitor.; assay type: functional
# Homo sapiens [3] = species: Homo sapiens; experiment: as §1; assay type: functional, organism-based; settings: read-out: pA2 (converted)
molecule,measurement,setting,value
NC(N)=NCCC[C@@H](N)C(=O)N[C@@H](CCCN=C(N)N)C(=O)N1CCC[C@H]1C(=O)N1CC(O)C[C@H]1C(=O)NCC(=O)N[C@@H](Cc1cccs1)C(=O)N[C@@H](CO)C(=O)N[C@@H]1CCc2cccc3c2N(C1=O)[C@@H](C(=O)N[C@H](CCCN=C(N)N)C(=O)O)C3 (some centres not stated),Ki,B2 bradykinin receptor; cho,140 nM
NC(N)=NCCC[C@@H](N)C(=O)N[C@@H](CCCN=C(N)N)C(=O)N1CCC[C@H]1C(=O)N1CC(O)C[C@H]1C(=O)NCC(=O)N[C@@H](Cc1cccs1)C(=O)N[C@@H](CO)C(=O)N[C@H]1CCc2cccc3c2N(C1=O)[C@@H](C(=O)N[C@H](CCCN=C(N)N)C(=O)O)C3 (some centres not stated),Ki,B2 bradykinin receptor; cho,160 nM
Cc1ccc2c(c1)SC[C@@H](NC(=O)[C@H](CO)NC(=O)[C@H](Cc1cccs1)NC(=O)CNC(=O)[C@@H]1C[C@@H](O)CN1C(=O)[C@@H]1CCCN1C(=O)[C@H](CCCNC(=N)N)NC(=O)[C@H](N)CCCNC(=N)N)C(=O)N2CC(=O)N[C@@H](CCCNC(=N)N)C(=O)O [listing 1 of 2 here],Ki,B2 bradykinin receptor,6 nM
Cc1ccc2c(c1)SC[C@@H](NC(=O)[C@H](CO)NC(=O)[C@H](Cc1cccs1)NC(=O)CNC(=O)[C@@H]1C[C@@H](O)CN1C(=O)[C@@H]1CCCN1C(=O)[C@H](CCCNC(=N)N)NC(=O)[C@H](N)CCCNC(=N)N)C(=O)N2CC(=O)N[C@@H](CCCNC(=N)N)C(=O)O [listing 2 of 2 here],pD2,Homo sapiens [1],7.4
same,pD2,Homo sapiens [2],7.3
NC(N)=NCCC[C@@H](N)C(=O)N[C@@H](CCCN=C(N)N)C(=O)N1CCC[C@H]1C(=O)N1CC(O)C[C@H]1C(=O)NCC(=O)N[C@@H](Cc1cccs1)C(=O)N[C@@H](CO)C(=O)N[C@@H]1CCN([C@@H](Cc2ccccc2)C(=O)N[C@@H](CCCN=C(N)N)C(=O)O)C1=O (some centres not stated),Ki,B2 bradykinin receptor,2070 nM
NC(N)=NCCC[C@@H](N)C(=O)N[C@@H](CCCN=C(N)N)C(=O)N1CCC[C@H]1C(=O)N1CC(O)C[C@H]1C(=O)NCC(=O)N[C@@H](Cc1cccs1)C(=O)N[C@@H](CO)C(=O)N[C@]1(Cc2ccccc2)C(=O)C(Cc2ccccc2)N(CC(=O)N[C@@H](CCCN=C(N)N)C(=O)O)C1=O (some centres not stated),Ki,B2 bradykinin receptor,14 nM
N=C(N)NCCC[C@@H](N)C(=O)N[C@@H](CCCNC(=N)N)C(=O)N1CCC[C@H]1C(=O)N1C[C@H](O)C[C@H]1C(=O)NCC(=O)N[C@@H](Cc1cccs1)C(=O)N[C@@H](CO)C(=O)N[C@@H]1COc2ccccc2N(CC(=O)N[C@@H](CCCNC(=N)N)C(=O)O)C1=O [listing 1 of 2 here],Ki,B2 bradykinin receptor,2.5 nM
N=C(N)NCCC[C@@H](N)C(=O)N[C@@H](CCCNC(=N)N)C(=O)N1CCC[C@H]1C(=O)N1C[C@H](O)C[C@H]1C(=O)NCC(=O)N[C@@H](Cc1cccs1)C(=O)N[C@@H](CO)C(=O)N[C@@H]1COc2ccccc2N(CC(=O)N[C@@H](CCCNC(=N)N)C(=O)O)C1=O [listing 2 of 2 here],pD2,Homo sapiens [2],5.1
N=C(N)NCCC[C@@H](N)C(=O)N[C@@H](CCCNC(=N)N)C(=O)N1CCC[C@H]1C(=O)N1CC(O)C[C@H]1C(=O)NCC(=O)N[C@@H](Cc1cccs1)C(=O)N[C@@H](CO)C(=O)N[C@H]1CCCN(CC(=O)N[C@@H](CCCNC(=N)N)C(=O)O)C1=O (some centres not stated),Ki,B2 bradykinin receptor,18600 nM
N=C(N)NCCC[C@@H](N)C(=O)N[C@@H](CCCNC(=N)N)C(=O)N1CCC[C@H]1C(=O)N1CC(O)C[C@H]1C(=O)NCC(=O)N[C@@H](Cc1cccs1)C(=O)N[C@@H](CO)C(=O)N[C@H]1CCCCN(CC(=O)N[C@@H](CCCNC(=N)N)C(=O)O)C1=O (some centres not stated),Ki,B2 bradykinin receptor,520 nM
N=C(N)NCCC[C@@H](N)C(=O)N[C@@H](CCCNC(=N)N)C(=O)N1CCC[C@H]1C(=O)N1CC(O)C[C@H]1C(=O)NCC(=O)N[C@@H](Cc1cccs1)C(=O)N[C@@H](CO)C(=O)N[C@@H]1CCN(CC(=O)N[C@@H](CCCNC(=N)N)C(=O)O)C1=O (some centres not stated),Ki,B2 bradykinin receptor,4900 nM
NC(N)=NCCC[C@@H](N)C(=O)N[C@@H](CCCN=C(N)N)C(=O)N1CCC[C@H]1C(=O)N1CC(O)C[C@H]1C(=O)NCC(=O)N[C@@H](Cc1cccs1)C(=O)N[C@@H](CO)C(=O)N[C@@H]1CCCCN(CC(=O)N[C@@H](CCCN=C(N)N)C(=O)O)C1=O (some centres not stated),Ki,B2 bradykinin receptor,770 nM
N=C(N)NCCC[C@@H](N)C(=O)N[C@@H](CCCNC(=N)N)C(=O)N1CCC[C@H]1C(=O)N1C[C@H](O)C[C@H]1C(=O)NCC(=O)N[C@@H](Cc1cccs1)C(=O)N[C@@H](CO)C(=O)N[C@@H]1CSc2ccccc2N(CC(=O)N[C@@H](CCCNC(=N)N)C(=O)O)C1=O [listing 1 of 2 here],Ki,B2 bradykinin receptor,0.7 nM
N=C(N)NCCC[C@@H](N)C(=O)N[C@@H](CCCNC(=N)N)C(=O)N1CCC[C@H]1C(=O)N1C[C@H](O)C[C@H]1C(=O)NCC(=O)N[C@@H](Cc1cccs1)C(=O)N[C@@H](CO)C(=O)N[C@@H]1CSc2ccccc2N(CC(=O)N[C@@H](CCCNC(=N)N)C(=O)O)C1=O [listing 2 of 2 here],pD2,Homo sapiens [1],6.8
same,pD2,Homo sapiens [2],6.7
N=C(N)NCCC[C@@H](N)C(=O)N[C@@H](CCCNC(=N)N)C(=O)N1CCC[C@H]1C(=O)N1CC(O)C[C@H]1C(=O)NCC(=O)N[C@@H](Cc1cccs1)C(=O)N[C@@H](CO)C(=O)N[C@H]1CCN(CC(=O)N[C@@H](CCCNC(=N)N)C(=O)O)C1=O (some centres not stated),Ki,B2 bradykinin receptor,1030 nM
N=C(N)NCCC[C@H](NC(=O)CN1C(=O)[C@H](NC(=O)[C@H](CO)NC(=O)[C@H](Cc2cccs2)NC(=O)CNC(=O)[C@@H]2C[C@@H](O)CN2C(=O)[C@@H]2CCCN2C(=O)[C@H](CCCNC(=N)N)NC(=O)[C@@H](N)CCCCN)CSc2ccccc21)C(=O)O [listing 1 of 2 here],Ki,B2 bradykinin receptor,0.07 nM
N=C(N)NCCC[C@H](NC(=O)CN1C(=O)[C@H](NC(=O)[C@H](CO)NC(=O)[C@H](Cc2cccs2)NC(=O)CNC(=O)[C@@H]2C[C@@H](O)CN2C(=O)[C@@H]2CCCN2C(=O)[C@H](CCCNC(=N)N)NC(=O)[C@@H](N)CCCCN)CSc2ccccc21)C(=O)O [listing 2 of 2 here],pD2,Homo sapiens [1],7.1
same,pD2,Homo sapiens [2],7
COc1ccc(C[C@@H](CN[C@@H](CCCN=C(N)N)C(=O)O)NC(=O)[C@@H]2CCCN2C(=O)[C@H](CO)NC(=O)[C@H](Cc2cccs2)NC(=O)CNC(=O)[C@@H]2C[C@@H](O)CN2C(=O)[C@@H]2CCCN2C(=O)[C@@H](N)CCCN=C(N)N)cc1 (HELM PEPTIDE1{R.P.[Hyp].G.[O=C([C@H](Cc1cccs1)N[*:1])[*:2]].S.P.[COc1ccc(C[C@@H](CN[C@@H](CCCN=C(N)N)C(=O)O)N[*:1])cc1]}$$$$V2.0),pD2,Homo sapiens [1],7.1
same,pD2,Homo sapiens [2],6.9
NC(N)=NCCC[C@@H](N)C(=O)N[C@@H](CCCN=C(N)N)C(=O)N1CCC[C@H]1C(=O)N1C[C@H](O)C[C@H]1C(=O)NCC(=O)N[C@@H](Cc1cccs1)C(=O)N[C@@H](CO)C(=O)NC1N=C(c2ccccc2)c2ccccc2N(CC(=O)N[C@@H](CCCN=C(N)N)C(=O)O)C1=O (stereo in doubt; 34),Ki,B2 bradykinin receptor; cho,86 nM
NC(N)=NCCC[C@@H](N)C(=O)N[C@@H](CCCN=C(N)N)C(=O)N1CCC[C@H]1C(=O)N1C[C@H](O)C[C@H]1C(=O)NCC(=O)N[C@@H](Cc1cccs1)C(=O)N[C@@H](CO)C(=O)NC1N=C(c2ccccc2)c2ccccc2N(CC(=O)N[C@@H](CCCN=C(N)N)C(=O)O)C1=O (stereo in doubt; 35),Ki,B2 bradykinin receptor; cho,1040 nM
N=C(N)NCCC[C@@H](N)C(=O)N[C@@H](CCCNC(=N)N)C(=O)N1CCC[C@H]1C(=O)N1C[C@H](O)C[C@H]1C(=O)NCC(=O)N[C@@H](Cc1cccs1)C(=O)N[C@@H](CO)C(=O)N1Cc2ccccc2C[C@@H]1C(=O)N1[C@H](C(=O)N[C@@H](CCCNC(=N)N)C(=O)O)C[C@@H]2CCCC[C@@H]21 [ICATIBANT],Kb,Homo sapiens [3],6.31 nM
H-RPPGFSPFR-OH [BRADYKININ],pD2,Homo sapiens [1],7.9
same,pD2,Homo sapiens [2],7.4
